{
  "source": "ChEMBL document CHEMBL5357037",
  "about": "“Scaffold hopping based designing of selective ALDH1A1 inhibitors to overcome cyclophosphamide resistance: synthesis and biological evaluation” (RSC Med Chem, 2024)",
  "key": {"[1]": {"assay": "Lipid-water partition coefficient, logP of the compound", "type": "physicochemical"}, "[2]": {"biological_target": "T1, Aldehyde dehydrogenase, dimeric NADP-preferring (Homo sapiens, UniProt P30838)", "T1 sequence (P30838 whole entry)": "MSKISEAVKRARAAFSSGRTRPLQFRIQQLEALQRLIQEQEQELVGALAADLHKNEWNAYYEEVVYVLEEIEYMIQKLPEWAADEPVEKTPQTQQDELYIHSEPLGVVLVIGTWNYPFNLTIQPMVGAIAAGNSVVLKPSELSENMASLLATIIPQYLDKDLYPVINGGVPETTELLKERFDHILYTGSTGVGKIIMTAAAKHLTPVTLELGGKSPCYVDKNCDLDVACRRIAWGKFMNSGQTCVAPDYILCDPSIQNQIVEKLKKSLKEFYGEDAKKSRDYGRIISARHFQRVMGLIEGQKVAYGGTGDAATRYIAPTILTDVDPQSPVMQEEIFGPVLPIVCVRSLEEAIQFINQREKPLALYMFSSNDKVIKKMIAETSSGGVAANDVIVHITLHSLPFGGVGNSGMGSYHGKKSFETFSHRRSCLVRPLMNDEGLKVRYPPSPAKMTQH", "assay": "Inhibition of human ALDH3A1 using 4-nitrobenzaldehyde as substrate preincubated with enzyme for 15 mins followed by substrate addition in presence of NAD+ and measured for 5 mins by spectrophotometric analysis", "summary_of_the_method": "(§1)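 Human recombinant ALDH1A1, ALDH2 or ALDH3A1 preincubated with test compounds for 15 min at 25 °C. NADH absorbance read kinetically for 5 min. IC50 fitted from five concentrations vs %inhibition. Single-point final concentrations were 10 μM for ALDH1A1 and 100 μM for ALDH2 and ALDH3A1.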"}, "[3]": {"biological_target": "T2, Aldehyde dehydrogenase, mitochondrial (Homo sapiens, UniProt P05091)", "T2 sequence (P05091 whole entry)": "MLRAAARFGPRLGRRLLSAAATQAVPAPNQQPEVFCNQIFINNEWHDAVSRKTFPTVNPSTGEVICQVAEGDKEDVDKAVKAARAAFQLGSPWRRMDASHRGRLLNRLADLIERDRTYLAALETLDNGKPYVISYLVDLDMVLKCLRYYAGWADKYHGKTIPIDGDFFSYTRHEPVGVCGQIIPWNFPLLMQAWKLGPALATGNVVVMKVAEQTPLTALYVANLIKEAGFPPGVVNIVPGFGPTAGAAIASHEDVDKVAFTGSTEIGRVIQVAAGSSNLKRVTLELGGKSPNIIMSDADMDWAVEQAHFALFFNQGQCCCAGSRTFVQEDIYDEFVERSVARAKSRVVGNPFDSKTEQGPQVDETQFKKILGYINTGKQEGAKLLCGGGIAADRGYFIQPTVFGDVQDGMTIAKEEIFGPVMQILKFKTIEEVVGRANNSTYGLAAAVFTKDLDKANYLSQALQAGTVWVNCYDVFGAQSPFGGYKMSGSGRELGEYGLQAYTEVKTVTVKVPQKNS", "assay": "Inhibition of human ALDH2 using acetaldehyde as substrate preincubated with enzyme for 15 mins followed by substrate addition in presence of NAD+ and measured for 5 mins by spectrophotometric analysis", "summary_of_the_method": "as §1"}, "[4]": {"biological_target": "T3, Aldehyde dehydrogenase 1A1 (Homo sapiens, UniProt P00352)", "T3 sequence (P00352 whole entry)": "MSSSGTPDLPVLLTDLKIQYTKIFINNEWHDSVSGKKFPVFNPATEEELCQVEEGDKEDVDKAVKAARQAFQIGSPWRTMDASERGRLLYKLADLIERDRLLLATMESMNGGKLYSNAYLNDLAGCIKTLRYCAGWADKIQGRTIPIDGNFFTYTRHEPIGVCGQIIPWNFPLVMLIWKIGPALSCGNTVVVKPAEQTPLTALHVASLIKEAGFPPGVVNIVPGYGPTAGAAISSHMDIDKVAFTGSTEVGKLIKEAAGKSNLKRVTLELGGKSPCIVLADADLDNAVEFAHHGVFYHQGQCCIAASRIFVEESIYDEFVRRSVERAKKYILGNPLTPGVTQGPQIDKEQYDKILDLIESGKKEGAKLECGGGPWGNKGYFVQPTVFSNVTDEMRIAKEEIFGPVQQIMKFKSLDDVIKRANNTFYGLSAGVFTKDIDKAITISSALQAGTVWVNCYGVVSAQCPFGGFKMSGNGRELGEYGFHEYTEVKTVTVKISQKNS", "assay": "Inhibition of human ALDH1A1 using propionaldehyde as substrate preincubated with enzyme for 15 mins followed by substrate addition in presence of NAD+ and measured for 5 mins by spectrophotometric analysis", "summary_of_the_method": "as §1"}, "[5]": {"tested_on": "MIA PaCa-2", "assay": "Reversal of Mafosfamide resistance in human MIAPaCa-2 cells assessed as increase in Mafosfamide sensitivity by measuring reduction in cell viability measured after 19 hrs in presence of Mafosfamide by MTT assay", "type": "functional, cell-based", "summary_of_the_method": "(§2)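 A549 and MIA PaCa-2 cells, chosen for high ALDH1A1 expression, were obtained from NCCS. Viability was measured by MTT. Combination arms paired mafosfamide with ALDH1A1 inhibitors. Combination indices were calculated with the Chou–Talalay equation.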"}, "[6]": {"tested_on": "A549", "assay": "Anticancer activity against human A549 cells assessed as reduction in cell viability incubated for 19 hrs by MTT assay", "type": "functional, cell-based", "summary_of_the_method": "as §2"}, "[7]": {"tested_on": "MIA PaCa-2", "assay": "Anticancer activity against human MIAPaCa-2 cells assessed as reduction in cell viability incubated for 19 hrs by MTT assay", "type": "functional, cell-based", "summary_of_the_method": "as §2"}, "[8]": {"tested_on": "MIA PaCa-2", "assay": "Synergistic anticancer activity against human MIAPaCa-2 cells assessed as combination index incubated for 19 hrs in presence of Mafosfamide by MTT assay", "type": "functional", "summary_of_the_method": "as §2"}, "[9]": {"tested_on": "A549", "assay": "Synergistic anticancer activity against human A549 cells assessed as combination index incubated for 19 hrs in presence of Mafosfamide by MTT assay", "type": "functional", "summary_of_the_method": "as §2"}, "[10]": {"tested_on": "A549", "assay": "Reversal of Mafosfamide resistance in human A549 cells assessed as increase in Mafosfamide sensitivity by measuring reduction in cell viability measured after 19 hrs in presence of Mafosfamide by MTT assay", "type": "functional, cell-based", "summary_of_the_method": "as §2"}, "[11]": {"biological_target": "T4, Aldehyde dehydrogenase, dimeric NADP-preferring (Homo sapiens) (UniProt P30838)", "T4 sequence (whole entry)": "T1 sequence (P30838 whole entry)", "assay": "Inhibition of human ALDH3A1 using 4-nitrobenzaldehyde as substrate at 100 uM preincubated with enzyme for 15 mins followed by substrate addition in presence of NAD+ and measured for 5 mins by spectrophotometric analysis", "details": "time 20.0 min", "summary_of_the_method": "as §1"}, "[12]": {"biological_target": "T5, Aldehyde dehydrogenase, mitochondrial (Homo sapiens) (UniProt P05091)", "T5 sequence (whole entry)": "T2 sequence (P05091 whole entry)", "assay": "Inhibition of human ALDH2 using acetaldehyde as substrate at 100 uM preincubated with enzyme for 15 mins followed by substrate addition in presence of NAD+ and measured for 5 mins by spectrophotometric analysis", "details": "time 20.0 min", "summary_of_the_method": "as §1"}, "[13]": {"biological_target": "T6, Aldehyde dehydrogenase 1A1 (Homo sapiens) (UniProt P00352)", "T6 sequence (whole entry)": "T3 sequence (P00352 whole entry)", "assay": "Inhibition of human ALDH1A1 using propionaldehyde as substrate at 10 uM preincubated with enzyme for 15 mins followed by substrate addition in presence of NAD+ and measured for 5 mins by spectrophotometric analysis", "details": "time 20.0 min", "summary_of_the_method": "as §1"}, "[14]": {"tested_on": "A549", "assay": "Anticancer activity against human A549 cells assessed as reduction in cell viability at 370 uM incubated for 19 hrs by MTT assay", "type": "functional, cell-based"}, "[15]": {"tested_on": "MIA PaCa-2", "assay": "Anticancer activity against human MIAPaCa-2 cells assessed as reduction in cell viability at 315 uM incubated for 19 hrs by MTT assay", "type": "functional, cell-based"}},
  "note": "Calls of active or inactive are those of the source. The calls are words filed in the database; no cut-off is given here.",
  "data": [
    {"smiles": "c1ccc(Cn2c(-c3ccccc3)nc3ccccc32)cc1", "values": [
      {"measurement": "logP", "setting": "[1]", "value": 4.19},
      {"measurement": "IC50", "setting": "[2]; read-out: IC50", "value": 98.3, "unit": "µM"},
      {"measurement": "IC50", "setting": "[3]; read-out: IC50", "value": 95.6, "unit": "µM"},
      {"measurement": "IC50", "setting": "[4]", "value": 8.67, "unit": "µM"}
    ]},
    {"smiles": "COc1ccc(-c2nc3ccccc3n2Cc2ccccc2)cc1", "values": [
      {"measurement": "logP", "setting": "[1]", "value": 4.19},
      {"measurement": "IC50", "setting": "[2]", "value": "Not Active"},
      {"measurement": "IC50", "setting": "[3]", "value": "Not Active"},
      {"measurement": "Activity", "setting": "[5]", "value": "Active"},
      {"measurement": "IC50", "setting": "[4]", "value": 1.63, "unit": "µM"},
      {"measurement": "Activity", "setting": "[6]", "value": "inactive"},
      {"measurement": "Activity", "setting": "[7]", "value": "inactive"},
      {"measurement": "CI", "setting": "[8]", "value": 0.84},
      {"measurement": "CI", "setting": "[9]", "value": 0.74},
      {"measurement": "Activity", "setting": "[10]", "value": "Active"}
    ]},
    {"smiles": "CC(C)CCn1c(CN2CCN(C(=O)C3CC3)CC2)nc2c1c(=O)n(C)c(=O)n2C", "values": [
      {"measurement": "Activity", "setting": "[5]", "value": "Active"},
      {"measurement": "Activity", "setting": "[10]", "value": "Active"}
    ]},
    {"smiles": "CN(C)c1ccc(-c2nc3ccccc3n2Cc2ccccc2)cc1", "values": [
      {"measurement": "logP", "setting": "[1]", "value": 4.17},
      {"measurement": "IC50", "setting": "[2]", "value": "Not Active"},
      {"measurement": "IC50", "setting": "[3]", "value": "Not Active"},
      {"measurement": "Activity", "setting": "[5]", "value": "Active"},
      {"measurement": "IC50", "setting": "[4]", "value": 0.55, "unit": "µM"},
      {"measurement": "Activity", "setting": "[6]", "value": "inactive"},
      {"measurement": "Activity", "setting": "[7]", "value": "inactive"},
      {"measurement": "CI", "setting": "[8]", "value": 0.81},
      {"measurement": "CI", "setting": "[9]", "value": 0.69},
      {"measurement": "Activity", "setting": "[10]", "value": "Active"}
    ]},
    {"smiles": "CN(C)c1ccc(Cn2c(-c3ccc(N(C)C)cc3)nc3ccccc32)cc1", "values": [
      {"measurement": "logP", "setting": "[1]", "value": 4.02},
      {"measurement": "inhibition", "setting": "[11]", "value": "inactive"},
      {"measurement": "inhibition", "setting": "[12]", "value": "inactive"},
      {"measurement": "inhibition", "setting": "[13]", "value": "inactive"}
    ]},
    {"smiles": "Clc1ccc(-c2nc3ccccc3n2Cc2ccccc2)cc1", "values": [
      {"measurement": "logP", "setting": "[1]", "value": 4.73},
      {"measurement": "IC50", "setting": "[2]", "value": "Not Active"},
      {"measurement": "Activity", "setting": "[14]", "value": "Active"},
      {"measurement": "IC50", "setting": "[3]", "value": "Not Active"},
      {"measurement": "Activity", "setting": "[5]", "value": "Active"},
      {"measurement": "IC50", "setting": "[4]", "value": 0.32, "unit": "µM"},
      {"measurement": "Activity", "setting": "[15]", "value": "Active"},
      {"measurement": "CI", "setting": "[8]", "value": 0.98},
      {"measurement": "CI", "setting": "[9]", "value": 0.91},
      {"measurement": "Activity", "setting": "[10]", "value": "Active"}
    ]}
  ]
}
